Assays:
[1] = target: Tyrosine-protein kinase receptor TYRO3 (Homo sapiens) (UniProt Q06418); test: Inhibition of TYRO3 at 3 uM
[2] = target: Rho-associated protein kinase 2 (Homo sapiens, UniProt O75116); test: Inhibition of ROCK2
[3] = target: Serine/threonine-protein kinase PAK 5 (Homo sapiens) (UniProt Q9P286); test: Inhibition of PAK7/PAK5 at 3 uM
[4] = target: Mast/stem cell growth factor receptor Kit (Homo sapiens) (UniProt P10721); test: Inhibition of KIT at 3 uM
CYP2C9 = CYP2C9 (Homo sapiens, UniProt P11712); test: Inhibition of human CYP2C9 at 10 uM; type: ADME
[5] = target: Aurora kinase C (Homo sapiens) (UniProt Q9UQB9); test: Inhibition of AURKC at 3 uM
[6] = target: Calcium/calmodulin-dependent protein kinase type II subunit beta (Homo sapiens) (UniProt Q13554); test: Inhibition of CAMK2B at 3 uM
[7] = target: Type-1 angiotensin II receptor (Homo sapiens) (UniProt P30556); test: Inhibition of human AT1 receptor at 3 uM
Outline: (§1)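 Counter-screen binding/enzyme panel at single 3 μM, n=2; results as percent inhibition. Species per target as listed (rat NMDA, GABAA sites; human receptors, transporters; rabbit ACE).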

[8] = target: Calcium/calmodulin-dependent protein kinase type II subunit alpha (Homo sapiens) (UniProt Q9UQM7); test: Inhibition of CAMK2A at 3 uM
[9] = target: Activin receptor type-2B (Homo sapiens) (UniProt Q13705); test: Inhibition of ACVR2B at 3 uM
[10] = target: Platelet-derived growth factor receptor alpha (Homo sapiens) (UniProt P16234); test: Inhibition of PDGFRA at 3 uM
[11] = target: Serine/threonine-protein kinase PAK 2 (Homo sapiens) (UniProt Q13177); test: Inhibition of PAK2 at 3 uM
[12] = target: Androgen receptor (Rattus norvegicus) (UniProt P15207); test: Inhibition of rat androgen receptor at 3 uM
[13] = target: Mitogen-activated protein kinase kinase kinase 20 (Homo sapiens) (UniProt Q9NYL2); test: Inhibition of ZAK at 3 uM
[14] = target: Myosin light chain kinase 2, skeletal/cardiac muscle (Homo sapiens) (UniProt Q9H1R3); test: Inhibition of MYLK2 at 3 uM
[15] = target: Cyclin-dependent kinase 5 (Homo sapiens) (UniProt Q00535); test: Inhibition of CDK5 at 3 uM
[16] = target: Casein kinase I isoform gamma-1 (Homo sapiens) (UniProt Q9HCP0); test: Inhibition of CSNK1G1 at 3 uM
[17] = target: Serine/threonine-protein kinase D2 (Homo sapiens) (UniProt Q9BZL6); test: Inhibition of PRKD2 at 3 uM
Rattus norvegicus [18] = species on record: Rattus norvegicus; conditions: 3 uM
[19] = target: Serine/threonine-protein kinase NLK (Homo sapiens) (UniProt Q9UBE8); test: Inhibition of NLK at 3 uM
[20] = target: STE20-like serine/threonine-protein kinase (Homo sapiens) (UniProt Q9H2G2); test: Inhibition of SLK at 3 uM
[21] = target: Bone morphogenetic protein receptor type-1A (Homo sapiens) (UniProt P36894); test: Inhibition of BMPR1A at 3 uM
[22] = target: Serine/threonine-protein kinase DCLK1 (Homo sapiens) (UniProt O15075); test: Inhibition of DCAMKL1 at 3 uM
[23] = target: Mitogen-activated protein kinase kinase kinase kinase 5 (Homo sapiens) (UniProt Q9Y4K4); test: Inhibition of MAP4K5 at 3 uM
[24] = target: Cyclin-dependent kinase 14 (Homo sapiens) (UniProt O94921); test: Inhibition of PFTK1 at 3 uM
[25] = target: cGMP-dependent protein kinase 1 (Homo sapiens) (UniProt Q13976); test: Inhibition of PRKG1 at 3 uM
[26] = target: Glycogen synthase kinase-3 beta (Homo sapiens) (UniProt P49841); test: Inhibition of GSK3B at 3 uM
[27] = target: Tyrosine-protein kinase Lck (Homo sapiens) (UniProt P06239); test: Inhibition of LCK at 3 uM
[28] = target: Serine/threonine-protein kinase tousled-like 1 (Homo sapiens) (UniProt Q9UKI8); test: Inhibition of TLK1 at 3 uM
[29] = target: Inhibitor of nuclear factor kappa-B kinase subunit alpha (Homo sapiens) (UniProt O15111); test: Inhibition of IKK-alpha at 3 uM
Rattus norvegicus [30] = species on record: Rattus norvegicus; conditions: 3 uM; remark: listed apart in the source
[31] = target: Tyrosine-protein kinase BTK (Homo sapiens) (UniProt Q06187); test: Inhibition of BTK at 3 uM
[32] = target: Mitogen-activated protein kinase 10 (Homo sapiens) (UniProt P53779); test: Inhibition of JNK3 at 3 uM
[33] = target: Acetylcholine receptor subunit alpha (Homo sapiens) (UniProt P02708); test: Displacement of bungarotoxin from human nAChR alpha1 receptor at 3 uM
Outline: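 Counter-screen of human nicotinic α1 receptor binding, assayed by bungarotoxin displacement.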

[34] = target: Serine/threonine-protein kinase pim-1 (Homo sapiens) (UniProt P11309); test: Inhibition of PIM1 at 3 uM
[35] = target: Serine/threonine-protein kinase LATS2 (Homo sapiens) (UniProt Q9NRM7); test: Inhibition of LATS2 at 3 uM
[36] = target: Myosin light chain kinase family member 4 (Homo sapiens) (UniProt Q86YV6); test: Inhibition of SgK085 at 3 uM
[37] = target: Adenosine receptor A3 (Homo sapiens) (UniProt P0DMS8); test: Inhibition of human adenosine A3 receptor at 3 uM; outline: as §1
[38] = target: Casein kinase II subunit alpha' (Homo sapiens) (UniProt P19784); test: Inhibition of CSNK2A2 at 3 uM
[39] = target: Dual specificity protein kinase CLK4 (Homo sapiens) (UniProt Q9HAZ1); test: Inhibition of CLK4 at 3 uM
[40] = target: Tyrosine-protein kinase CSK (Homo sapiens) (UniProt P41240); test: Inhibition of CSK at 3 uM
[41] = target: Tyrosine-protein kinase Srms (Homo sapiens) (UniProt Q9H3Y6); test: Inhibition of SRMS at 3 uM
[42] = system: Tyrosine-protein kinase ABL1 (Homo sapiens), P00519 [F317L]; test: Inhibition of ABL1 F317L mutant at 3 uM
[43] = target: Serine/threonine-protein kinase PLK4 (Homo sapiens) (UniProt O00444); test: Inhibition of PLK4 at 3 uM
[44] = target: Death-associated protein kinase 1 (Homo sapiens) (UniProt P53355); test: Inhibition of DAPK1 at 3 uM
Homo sapiens = species on record: Homo sapiens; conditions: 3 uM
[45] = target: BMP-2-inducible protein kinase (Homo sapiens) (UniProt Q9NSY1); test: Inhibition of BIKE at 3 uM
BMP-2-inducible protein kinase (Homo sapiens), sequence (Q9NSY1 whole entry, looked up): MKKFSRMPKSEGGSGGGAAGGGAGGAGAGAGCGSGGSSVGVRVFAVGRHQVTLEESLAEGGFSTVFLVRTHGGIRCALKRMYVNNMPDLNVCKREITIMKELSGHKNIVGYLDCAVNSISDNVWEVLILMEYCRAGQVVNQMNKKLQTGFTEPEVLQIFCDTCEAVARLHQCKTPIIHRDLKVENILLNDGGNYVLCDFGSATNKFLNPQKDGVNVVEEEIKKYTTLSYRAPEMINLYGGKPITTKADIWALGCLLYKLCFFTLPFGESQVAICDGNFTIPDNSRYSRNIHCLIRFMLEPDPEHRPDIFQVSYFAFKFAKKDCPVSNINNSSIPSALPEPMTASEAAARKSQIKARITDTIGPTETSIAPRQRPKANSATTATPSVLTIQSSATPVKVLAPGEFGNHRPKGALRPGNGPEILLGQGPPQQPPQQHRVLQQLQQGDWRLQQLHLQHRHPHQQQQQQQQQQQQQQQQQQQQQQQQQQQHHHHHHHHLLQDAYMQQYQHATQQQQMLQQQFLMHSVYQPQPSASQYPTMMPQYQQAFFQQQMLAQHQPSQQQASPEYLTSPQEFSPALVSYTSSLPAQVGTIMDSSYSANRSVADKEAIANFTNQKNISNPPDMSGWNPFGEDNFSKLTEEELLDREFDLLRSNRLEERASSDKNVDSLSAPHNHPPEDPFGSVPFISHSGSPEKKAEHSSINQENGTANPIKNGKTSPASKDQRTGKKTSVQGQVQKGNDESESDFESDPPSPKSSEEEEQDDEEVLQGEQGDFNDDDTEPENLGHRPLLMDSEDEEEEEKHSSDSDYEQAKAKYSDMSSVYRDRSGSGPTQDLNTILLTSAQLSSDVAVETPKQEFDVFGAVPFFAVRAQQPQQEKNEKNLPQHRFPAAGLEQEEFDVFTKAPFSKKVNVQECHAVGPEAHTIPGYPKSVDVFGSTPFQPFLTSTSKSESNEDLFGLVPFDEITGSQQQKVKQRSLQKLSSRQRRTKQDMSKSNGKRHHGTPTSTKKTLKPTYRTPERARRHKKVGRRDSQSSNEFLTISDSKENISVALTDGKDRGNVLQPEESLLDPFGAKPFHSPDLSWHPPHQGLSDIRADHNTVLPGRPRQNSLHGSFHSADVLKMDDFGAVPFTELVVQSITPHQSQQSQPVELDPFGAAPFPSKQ

Mitogen-activated protein kinase 10 (Homo sapiens), sequence (P53779 whole entry): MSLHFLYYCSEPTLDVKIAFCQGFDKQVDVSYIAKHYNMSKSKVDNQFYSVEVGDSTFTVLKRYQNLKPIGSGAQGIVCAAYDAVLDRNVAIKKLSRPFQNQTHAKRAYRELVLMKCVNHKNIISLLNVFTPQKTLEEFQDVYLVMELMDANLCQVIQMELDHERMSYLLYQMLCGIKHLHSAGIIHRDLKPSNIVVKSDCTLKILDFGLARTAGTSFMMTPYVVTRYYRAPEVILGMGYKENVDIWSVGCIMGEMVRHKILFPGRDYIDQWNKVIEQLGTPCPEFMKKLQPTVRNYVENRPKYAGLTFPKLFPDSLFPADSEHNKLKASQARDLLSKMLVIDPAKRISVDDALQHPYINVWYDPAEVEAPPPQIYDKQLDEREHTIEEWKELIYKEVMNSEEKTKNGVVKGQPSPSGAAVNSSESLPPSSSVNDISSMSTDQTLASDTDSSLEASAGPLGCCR
Serine/threonine-protein kinase pim-1 (Homo sapiens), sequence (P11309 whole entry, looked up): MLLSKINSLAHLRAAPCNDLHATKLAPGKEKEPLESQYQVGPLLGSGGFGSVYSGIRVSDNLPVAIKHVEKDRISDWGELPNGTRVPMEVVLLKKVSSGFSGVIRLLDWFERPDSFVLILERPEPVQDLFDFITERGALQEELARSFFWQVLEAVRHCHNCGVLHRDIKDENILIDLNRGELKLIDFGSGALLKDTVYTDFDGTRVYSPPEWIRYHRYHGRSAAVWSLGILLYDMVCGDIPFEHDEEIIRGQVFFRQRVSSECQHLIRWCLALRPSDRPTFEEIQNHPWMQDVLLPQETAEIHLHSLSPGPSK
Serine/threonine-protein kinase D2 (Homo sapiens), sequence (Q9BZL6 whole entry): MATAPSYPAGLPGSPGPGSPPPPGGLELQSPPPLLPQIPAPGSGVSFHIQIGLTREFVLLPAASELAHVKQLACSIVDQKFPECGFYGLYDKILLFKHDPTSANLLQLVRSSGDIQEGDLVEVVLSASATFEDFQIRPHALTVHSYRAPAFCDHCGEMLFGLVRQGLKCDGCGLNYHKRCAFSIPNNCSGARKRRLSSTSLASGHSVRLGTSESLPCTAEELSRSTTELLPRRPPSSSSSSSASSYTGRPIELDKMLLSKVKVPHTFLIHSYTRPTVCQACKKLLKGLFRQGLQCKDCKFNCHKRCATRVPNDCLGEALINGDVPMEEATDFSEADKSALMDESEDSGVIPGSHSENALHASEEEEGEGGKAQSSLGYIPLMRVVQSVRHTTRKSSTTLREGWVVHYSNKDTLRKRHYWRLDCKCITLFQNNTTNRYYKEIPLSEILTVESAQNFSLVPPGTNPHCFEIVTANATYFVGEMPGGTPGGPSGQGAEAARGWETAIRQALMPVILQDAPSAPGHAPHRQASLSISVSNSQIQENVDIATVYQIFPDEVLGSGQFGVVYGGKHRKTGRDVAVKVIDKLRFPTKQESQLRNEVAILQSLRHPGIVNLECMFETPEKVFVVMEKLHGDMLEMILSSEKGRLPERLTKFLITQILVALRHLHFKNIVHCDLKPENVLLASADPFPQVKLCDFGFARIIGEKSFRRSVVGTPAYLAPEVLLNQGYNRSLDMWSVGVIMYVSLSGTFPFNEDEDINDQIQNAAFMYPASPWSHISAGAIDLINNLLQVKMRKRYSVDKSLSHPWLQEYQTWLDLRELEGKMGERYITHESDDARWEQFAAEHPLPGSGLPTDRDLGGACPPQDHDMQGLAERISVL
Casein kinase II subunit alpha' (Homo sapiens), sequence (P19784 whole entry, looked up): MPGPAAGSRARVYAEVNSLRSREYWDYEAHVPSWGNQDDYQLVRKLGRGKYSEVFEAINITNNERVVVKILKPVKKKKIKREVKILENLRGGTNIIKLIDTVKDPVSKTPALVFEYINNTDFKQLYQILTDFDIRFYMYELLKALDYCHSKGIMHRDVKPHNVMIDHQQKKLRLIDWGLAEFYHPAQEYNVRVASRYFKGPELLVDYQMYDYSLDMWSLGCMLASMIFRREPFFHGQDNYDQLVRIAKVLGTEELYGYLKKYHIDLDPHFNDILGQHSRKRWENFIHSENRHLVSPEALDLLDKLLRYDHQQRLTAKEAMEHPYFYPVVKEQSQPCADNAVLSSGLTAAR
Calcium/calmodulin-dependent protein kinase type II subunit alpha (Homo sapiens), sequence (Q9UQM7 whole entry): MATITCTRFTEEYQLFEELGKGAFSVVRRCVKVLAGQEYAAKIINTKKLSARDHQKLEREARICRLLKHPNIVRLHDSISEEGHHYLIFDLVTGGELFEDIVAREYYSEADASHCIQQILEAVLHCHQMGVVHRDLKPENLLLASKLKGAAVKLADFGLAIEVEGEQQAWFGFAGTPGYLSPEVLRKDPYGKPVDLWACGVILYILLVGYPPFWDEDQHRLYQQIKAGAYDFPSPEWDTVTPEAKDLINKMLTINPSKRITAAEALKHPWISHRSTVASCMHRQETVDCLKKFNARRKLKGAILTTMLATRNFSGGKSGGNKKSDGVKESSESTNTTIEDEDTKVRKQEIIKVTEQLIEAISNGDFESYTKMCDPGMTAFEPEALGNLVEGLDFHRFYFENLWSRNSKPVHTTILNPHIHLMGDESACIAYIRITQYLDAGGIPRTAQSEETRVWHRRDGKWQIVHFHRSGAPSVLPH
Tyrosine-protein kinase Srms (Homo sapiens), sequence (Q9H3Y6 whole entry): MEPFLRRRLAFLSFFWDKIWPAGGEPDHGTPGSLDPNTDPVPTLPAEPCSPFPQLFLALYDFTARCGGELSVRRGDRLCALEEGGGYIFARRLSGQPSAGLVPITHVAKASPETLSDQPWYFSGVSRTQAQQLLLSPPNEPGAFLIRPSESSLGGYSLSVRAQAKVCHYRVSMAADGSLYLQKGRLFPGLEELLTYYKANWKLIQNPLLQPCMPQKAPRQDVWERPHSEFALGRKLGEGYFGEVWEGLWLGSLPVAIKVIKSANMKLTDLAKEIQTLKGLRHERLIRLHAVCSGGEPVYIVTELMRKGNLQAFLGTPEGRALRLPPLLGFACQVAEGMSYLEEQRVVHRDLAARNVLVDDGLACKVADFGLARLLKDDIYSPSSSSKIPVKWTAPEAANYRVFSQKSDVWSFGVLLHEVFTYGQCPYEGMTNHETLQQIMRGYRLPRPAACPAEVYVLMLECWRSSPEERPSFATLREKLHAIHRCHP
Type-1 angiotensin II receptor (Homo sapiens), sequence (P30556 whole entry): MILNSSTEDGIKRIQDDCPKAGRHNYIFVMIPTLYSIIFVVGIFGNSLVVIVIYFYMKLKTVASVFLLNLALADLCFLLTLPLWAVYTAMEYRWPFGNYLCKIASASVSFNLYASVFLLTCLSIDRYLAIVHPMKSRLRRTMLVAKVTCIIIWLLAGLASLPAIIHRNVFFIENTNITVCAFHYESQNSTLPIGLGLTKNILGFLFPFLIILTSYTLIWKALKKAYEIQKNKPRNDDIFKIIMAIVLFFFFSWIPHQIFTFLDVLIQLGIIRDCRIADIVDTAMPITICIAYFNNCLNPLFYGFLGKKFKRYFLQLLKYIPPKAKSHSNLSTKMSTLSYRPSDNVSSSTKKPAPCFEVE
Activin receptor type-2B (Homo sapiens), sequence (Q13705 whole entry): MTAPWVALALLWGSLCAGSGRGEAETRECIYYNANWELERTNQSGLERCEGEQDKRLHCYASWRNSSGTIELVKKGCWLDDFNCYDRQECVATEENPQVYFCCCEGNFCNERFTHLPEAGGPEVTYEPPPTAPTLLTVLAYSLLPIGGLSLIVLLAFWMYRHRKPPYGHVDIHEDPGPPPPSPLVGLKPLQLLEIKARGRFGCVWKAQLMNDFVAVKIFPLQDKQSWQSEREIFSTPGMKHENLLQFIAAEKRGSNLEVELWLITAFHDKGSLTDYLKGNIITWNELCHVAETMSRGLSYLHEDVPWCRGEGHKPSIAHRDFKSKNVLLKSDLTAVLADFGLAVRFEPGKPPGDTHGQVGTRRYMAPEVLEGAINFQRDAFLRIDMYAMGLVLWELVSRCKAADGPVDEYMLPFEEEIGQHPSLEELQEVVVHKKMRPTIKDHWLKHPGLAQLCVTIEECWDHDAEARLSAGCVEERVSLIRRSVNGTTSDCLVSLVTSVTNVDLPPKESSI

## CN(C)CCOc1cc(-c2cn[nH]c2)ccc1NC(=O)C1COc2ccccc2O1 (configuration not stated) [SR-3677]
[1]
  inhibition: < 10%
[2]
  IC50: 3.2 nM
[3]
  inhibition: < 10%
[4]
  inhibition: < 10%
CYP2C9
  inhibition at 10 µM: 80%
[5]
  inhibition: < 10%
[6]
  inhibition: < 10%
[7]
  inhibition: -1%
[8]
  inhibition: < 10%
[9]
  inhibition: < 10%
[10]
  inhibition: < 10%
[11]
  inhibition: < 10%
[12]
  inhibition: 10%
[13]
  inhibition: < 10%
[14]
  inhibition: < 10%
[15]
  inhibition: < 10%
[16]
  inhibition: < 10%
[17]
  inhibition: < 10%
Rattus norvegicus [18]
  inhibition: 14%
[19]
  inhibition: < 10%
[20]
  inhibition: < 10%
[21]
  inhibition: < 10%
[22]
  inhibition: < 10%
[23]
  inhibition: < 10%
[24]
  inhibition: < 10%
[25]
  inhibition: < 10%
[26]
  inhibition: < 10%
[27]
  inhibition: < 10%
[28]
  inhibition: < 10%
[29]
  inhibition: < 10%
Rattus norvegicus [30]
  inhibition: 0%
[31]
  inhibition: < 10%
[32]
  inhibition: < 10%
[33]
  inhibition: 7%
[34]
  inhibition: < 10%
[35]
  inhibition: 88%
[36]
  inhibition: < 10%
[37]
  inhibition: -4%
[38]
  inhibition: < 10%
[39]
  inhibition: 90%
[40]
  inhibition: < 10%
[41]
  inhibition: < 10%
[42]
  inhibition: < 10%
[43]
  inhibition: < 10%
[44]
  inhibition: < 10%
Homo sapiens
  inhibition: 7%
[45]
  inhibition: < 10%

Reference: ChEMBL document CHEMBL1142492 (J Med Chem, 2008)
